TRPC4 block – inhibitors of mouse TRPC4 channel, primary screen, Fluo4 calcium, HEK293 TRPC4beta/mu-opioid cells | 300,000 tested, 0.39% active | B-score at 10 µM | DAMGO-evoked Fluo4 calcium flux; hits give low values | Short transient receptor potential channel 4 (Mus musculus), Q9QUQ5;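 active = B-score over 3 SD under the library average, no early fluorescence shift, positive overall ratio signal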
Target sequence (Q9QUQ5 whole entry, looked up): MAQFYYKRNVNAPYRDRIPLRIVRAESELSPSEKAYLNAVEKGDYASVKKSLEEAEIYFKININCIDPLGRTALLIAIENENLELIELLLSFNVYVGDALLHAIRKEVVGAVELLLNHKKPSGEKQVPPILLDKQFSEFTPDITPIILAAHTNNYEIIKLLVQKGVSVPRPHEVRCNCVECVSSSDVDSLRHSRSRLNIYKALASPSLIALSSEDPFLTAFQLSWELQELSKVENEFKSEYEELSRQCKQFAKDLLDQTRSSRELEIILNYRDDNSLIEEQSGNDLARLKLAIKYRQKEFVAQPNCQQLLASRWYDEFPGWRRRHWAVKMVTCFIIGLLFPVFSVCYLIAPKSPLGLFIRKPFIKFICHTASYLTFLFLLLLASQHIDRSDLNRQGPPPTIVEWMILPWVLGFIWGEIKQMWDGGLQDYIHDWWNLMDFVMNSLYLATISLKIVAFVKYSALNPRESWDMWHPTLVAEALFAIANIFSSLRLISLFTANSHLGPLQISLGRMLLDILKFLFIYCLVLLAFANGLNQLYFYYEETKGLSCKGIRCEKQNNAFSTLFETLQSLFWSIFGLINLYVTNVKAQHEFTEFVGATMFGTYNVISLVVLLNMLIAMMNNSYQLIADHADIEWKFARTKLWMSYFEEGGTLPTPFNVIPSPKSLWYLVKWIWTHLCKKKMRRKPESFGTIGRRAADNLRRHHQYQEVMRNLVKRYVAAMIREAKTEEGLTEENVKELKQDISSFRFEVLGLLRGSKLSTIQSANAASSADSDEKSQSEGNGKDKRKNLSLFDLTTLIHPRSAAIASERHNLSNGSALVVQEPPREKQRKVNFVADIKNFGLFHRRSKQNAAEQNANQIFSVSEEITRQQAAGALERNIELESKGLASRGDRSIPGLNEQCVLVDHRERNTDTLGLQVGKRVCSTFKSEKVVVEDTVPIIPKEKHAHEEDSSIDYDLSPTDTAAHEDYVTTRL
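Material: HEK293 cells with stable TRPC4beta plus mu-opioid receptor expression; probe or stimulus: DAMGO in two steps, submaximal then maximal; technique: Fluo4 calcium fluorescence by kinetic imaging, 5 s 1 Hz baseline; measure: integrated fluorescence ratio relative to baseline, converted to per-well B score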
TRPC4 act – activators of mouse TRPC4 channel, primary screen, Fluo4 calcium, HEK293 TRPC4beta/mu-opioid cells. Fluo4 calcium fluorescence; hits give high values. B-score at 10 µM. 310,000 tested, 0.49% active. AID 2237, 2010;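 active = B-score above 5 SD of library B-scores, and initial fluorescence ratio not above library mean plus 5 SD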;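 also: positive B-score marks a calcium rise read as TRPC4 activation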
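Test system: HEK293 cells stably co-expressing mouse TRPC4beta and mu-opioid receptor | Schedule: Fluo4 dye loading 45 min at room temperature, 110 s recording | Measured by: Kinetic Fluo4 calcium fluorescence, 5 s baseline at 1 Hz | Evaluation: B score of integrated ratio | Controls: Buffer (low) and maximal DAMGO (high)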
TRPC6 act – mouse TRPC6 channel activators, primary screen, cell-based, HEK293, membrane potential dye; Short transient receptor potential channel 6 (Mus musculus), Q61143; HEK293-TRPC6 membrane potential dye fluorescence; hits give high values; B-score at 10 µM; 310,000 tested, 0.13% active; AID 2550, 2010;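 active = B-score of the integrated fluorescence ratio above library mean plus 3 SD, and starting fluorescence ratio within library mean plus 5 SD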;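 also: higher score means more depolarization so channel activation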
TRPC4 PAM – positive allosteric modulators of TRPC4, primary screen, cell-based, mouse TRPC4beta, HEK293 mu-opioid, Fluo-4 calcium; Short transient receptor potential channel 4 (Mus musculus), Q9QUQ5; DAMGO EC20, Fluo-4 Ca2+ flux; hits give high values; B-score at 10 µM; 310,000 tested, 0.42% active;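 active = B-score of calcium response area above 5 SD of library B-scores, with initial fluorescence ratio within 5 SD of library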;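 also: B-score of integrated fluorescence ratio over time as area under calcium response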
TRPC6 inhibitor – mouse TRPC6 channel inhibitors, primary screen, cell-based, HEK293, membrane potential dye. B-score at 10 µM. Short transient receptor potential channel 6 (Mus musculus), Q61143. 310,000 tested, 1.1% active. AID 2553, 2010. ACh-evoked depolarization; hits give low values;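 active = B-score under library mean minus 3 SD, initial fluorescence not abnormally high, positive integrated signal ratio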;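 also: B-score derived from integrated fluorescence ratio over the kinetic read; more negative B-score means stronger inhibition of depolarization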
TRPC4 spec 2 – mouse TRPC4 off-target activity of TRPC6 inhibitors, second screen | HEK293 TRPC4/MOR, membrane potential dye fluorescence; channel activated by saturating DAMGO dose | inhibition, % at 10 µM | 920 tested, 42% active | shares compounds with TRPC6 inhibitor | AID 2776;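 active = compounds whose fluorescence signal differed from control wells by over 3 SD, either direction, in both duplicate plates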
TRPC4 spec – mouse TRPC4 modulation by TRPC6 hits, confirmation, selectivity assay for TRPC6 inhibitor project, cell-based, HEK293 TRPC4/mu-opioid, membrane potential dye; 920 tested, 61% active; shares compounds with TRPC6 inhibitor; membrane potential fluorescence; activity change, negative = inhibition, % at 10 µM;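 active = rise or fall in signal beyond 3 SD of buffer-only wells in both replicate plates, either sign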;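 also: integrated kinetic ratio of fluorescence range over baseline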
HEK293 MPD ctr 2-1 – nonspecific membrane potential effects, parental HEK293, confirmation, counter-screen for TRPC6 inhibitor project, cell-based, second counter screen; AID 2779, 2010; signal change vs control, % at 10 µM; parental HEK293 membrane potential dye fluorescence; maximal acetylcholine challenge after compound addition; 920 tested, 31% active; shares compounds with TRPC6 inhibitor;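 active = membrane potential signal moving either way by over 3 SD of the maximum-effect control, in both duplicate plates, meaning non-specific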
HEK293 MPD ctr-1 – membrane potential modulation in parental HEK293, confirmation, counter-screen for TRPC6 inhibitor project, cell-based. shares compounds with TRPC6 inhibitor. parental HEK293 membrane potential dye fluorescence. membrane potential signal change, % at 10 µM. 920 tested, 60% active. AID 2780, 2010;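 active = membrane potential signal shifting up or down by more than 3 SD of buffer-only wells, on both duplicate plates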
HEK293 MPD ctr-2 – parental HEK293 membrane potential modulation, confirmation, counter-screen for TRPC6 modulator project, cell-based; shares compounds with TRPC6 inhibitor; membrane potential dye fluorescence; membrane potential signal change, % at 10 µM; 2,400 tested, 51% active;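 active = membrane potential signal moves up or down beyond 5 SD from buffer-only wells, on both duplicate plates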
HEK293 MPD ctr 2-2 – second check of TRPC6 modulator effects in parental HEK293 cells; shares compounds with TRPC6 inhibitor; inhibition, % at 10 µM; membrane potential dye fluorescence; after compound, maximal acetylcholine stimulation; 2,400 tested, 14% active;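 active = membrane potential signal drops by more than 5 SD from the mean control signal, in both duplicate plates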;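 also: plate controls were acetylcholine ECmax control wells for no effect and buffer only wells for full effect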
TRPC4/MOR mod – TRPC4 modulation by TRPC6 hit compounds, confirmation, selectivity assay for TRPC6 modulator project, cell-based, HEK293 TRPC4/mu-opioid, membrane potential dye, mouse. shares compounds with TRPC6 inhibitor. membrane potential fluorescence. percent change from control (negative = decrease, positive = increase), % at 10 µM. 2,400 tested, 69% active. AID 488927, 2010;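 active = membrane potential signal moved up or down beyond 5 SD of buffer control wells, in both duplicate plates, actives on both sides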;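 also: plate controls were assay buffer wells for no effect and DAMGO maximal-effect wells for full effect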
TRPC4/MOR inh 2 – second selectivity test of TRPC6 modulators against mouse TRPC4; 2,400 tested, 55% active; inhibition, % at 10 µM; shares compounds with TRPC6 inhibitor; AID 488928; HEK293 TRPC4/mu-opioid, membrane potential dye fluorescence; stimulated with maximal-effect DAMGO;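 active = drop in membrane potential signal beyond 5 SD of the control wells in both duplicate plates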;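 also: TRPC4 counter screen for TRPC6 hits run under conditions tuned for TRPC6 not TRPC4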
TRPC6 inh conf – mouse TRPC6 channel inhibitors, confirmation, HEK293 cells, membrane potential dye, duplicate; 3,300 tested, 43% active; ACh-evoked depolarization; shares compounds with TRPC6 inhibitor; inhibition, % at 10 µM;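 active = fluorescence ratio falls more than 5 SD below the full-stimulation control mean, in both duplicate runs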;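 also: integrated fluorescence ratio of peak minus minimum over baseline after agonist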
TRPC6 act confirm – mouse TRPC6 channel activators, confirmation, HEK293 cells, membrane potential dye, duplicate; shares compounds with TRPC6 inhibitor; HEK293-TRPC6 membrane potential dye fluorescence, FDSS; activation, % at 10 µM; 2,800 tested, 11% active;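 active = ratio signal rise beyond 5 SD above unstimulated control wells' mean, seen in both duplicate runs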;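 also: plate controls were buffer EC0 wells for no effect and acetylcholine ECmax response for full effect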
The depositor's hits bear a star; i = inactive; . = no result shown. In the library only some 2.3% were active in any assay of this set; here they are far more common.

SMILES	TRPC4 block	TRPC4 act	TRPC6 act	TRPC4 PAM	TRPC6 inhibitor	HEK293 MPD ctr-2	HEK293 MPD ctr 2-2	TRPC4/MOR mod	TRPC4/MOR inh 2	TRPC6 inh conf	TRPC6 act confirm	others
CN(CC(=O)Nc1ccc(F)c(F)c1F)C(=O)C1CCC1	i	i	i	i	i	.	.	.	.	.	.
O=C(C1CCCN(Cc2ccc(F)cc2)C1)N1CCCCC1 (stereo unspecified)	i	i	i	i	i	.	.	.	.	.	.
CC(C)Cc1csc(NC(=O)c2ccccc2Cl)c1C(=O)O	i	i	i	i	i	.	.	.	.	.	.
Cn1c(NCc2c[nH]c3ccccc23)nc2ccccc21	-5*	i	i	i	-6.7*	.	.	.	.	i	i	TRPC4 spec 2=48%*;TRPC4 spec=-12%*;HEK293 MPD ctr 2-1=i;HEK293 MPD ctr-1=-214%*
COc1ccccc1N1CCc2c(C)nc3c(OC)cccc3c21	-6*	i	i	i	-6.5*	-114%*	i	-19%*	58%*	46%*	i
COc1ccc(S(=O)(=O)N2CCN(C3CCCC(C)C3)CC2)cc1 (stereo unspecified)	i	i	i	i	i	.	.	.	.	.	.
COc1ccc(S(=O)(=O)N2CCN(c3cc(-c4ccccc4)nc4ncnn34)CC2)cc1	i	i	i	i	i	.	.	.	.	.	.
COc1ccc(Nc2ncnc3ccccc23)cc1	i	i	i	i	i	.	.	.	.	.	.
COc1ccc(S(=O)(=O)N2CCN(C(=O)c3cccc(Cl)c3)CC2)cc1	i	i	i	i	-5.6*	i	i	12%*	i	56%*	.
CCOc1cc2c3c(c1)C(C)=CC(C)(C)N3C(=O)C2=O	i	i	i	i	i	.	.	.	.	.	.
CC(Sc1ccc(Cl)cc1)C(=O)NNC(=O)c1ccccc1O (stereo unspecified)	i	i	i	i	i	.	.	.	.	.	.
CCOC(=O)c1c(CNc2ccncc2)n(C)c2cc(Br)c(O)cc12	i	i	i	i	-8.3*	.	.	.	.	60%*	i	TRPC4 spec 2=70%*;TRPC4 spec=-27%*;HEK293 MPD ctr 2-1=-46%*;HEK293 MPD ctr-1=-370%*
CCOc1ccc(CCNC(=O)COC(=O)c2cccc(S(=O)(=O)N3CCCC3)c2)cc1OCC	i	i	i	i	i	.	.	.	.	.	.
CC(C)NC(=S)N1CCN(c2ncccn2)CC1	i	i	i	i	-5.4*	i	i	17%*	i	i	i
CN1CCN(c2ccc(Cl)cc2NC(=O)c2ccc(=O)n(C)n2)CC1	i	i	i	i	-9*	-340%*	68%*	-59%*	54%*	52%*	i
CC1CCN(C(=O)c2ccc(COc3ccccc3Cl)o2)CC1	i	i	i	i	-6.2*	121%*	i	25%*	i	i	i
CC1CCN(C(=O)c2cccc(S(=O)(=O)N3CCCCC3)c2)CC1	i	i	13*	i	-8.3*	108%*	i	20%*	i	73%*	106%*
CC(C)CCOc1ccc(CO[C@@H]2[C@H]3OC(C)(C)O[C@H]3O[C@@H]2C(O)CO)cc1 (stereo partly specified)	i	i	i	i	i	.	.	.	.	.	.
O=c1c2ccccc2ncn1-c1ccc([N+](=O)[O-])cc1[N+](=O)[O-]	i	i	i	i	i	.	.	.	.	.	.
CN(C)CCOc1nc(-c2ccccc2)nc2c1oc1ccccc12	i	45*	i	i	-8.9*	.	.	.	.	i	i	TRPC4 spec 2=62%*;TRPC4 spec=i;HEK293 MPD ctr 2-1=i;HEK293 MPD ctr-1=i
O=C(Nc1ccc2nccnc2c1)c1cnccn1	i	i	i	i	-5.8*	-272%*	i	-48%*	42%*	49%*	i
C/C(=N\Nc1nc2ccccc2[nH]1)c1ccc(N2CCOCC2)cc1	i	i	i	i	-5.8*	i	i	-14%*	i	i	i
CCOC(=O)C1=C(C)NC(C)=C(C(=O)OCC)C1c1sccc1C	i	i	i	i	-5.4*	i	i	i	40%*	i	i
OCCNCc1cc(Br)ccc1OCc1ccc(Cl)cc1	i	i	i	i	-5.7*	102%*	i	17%*	89%*	45%*	.
CC(=O)N1CCOc2ccc(S(=O)(=O)N3CCC(C(=O)NCc4ccccc4)CC3)cc21	i	i	i	i	i	.	.	.	.	.	.
CC(C)(Oc1ccc(Cl)cc1)C(=O)NCC(c1cccs1)N1CCOCC1 (stereo unspecified)	i	i	i	i	i	.	.	.	.	.	.

Screening data: PubChem, Johns Hopkins Ion Channel Center
